Six compounds from ChEMBL document CHEMBL1154048, “Design, synthesis and pharmacological evaluation of new 1-[3-(4-arylpiperazin-1-yl)-2-hydroxy-propyl]-3,3-diphenylpyrrolidin-2-one derivatives with antiarrhythmic, antihypertensive, and alpha-adrenolytic activity” (Eur J Med Chem, 2009) can be followed below.

Each structure is given as a SMILES string.

Assay [1] relates to Rattus norvegicus. The assay can be described thus: Hypotensive activity in normotensive Wistar rat assessed as systolic blood pressure at 5 mg/kg, iv after 20 mins (Rvb=138 +/- 0.9 mmHg). The class given is functional, Artery.
Assay [2] concerns Rattus norvegicus. Nature of the assay: Hypotensive activity in normotensive Wistar rat assessed as diastolic blood pressure at 5 mg/kg, iv after 5 mins (Rvb=119 +/- 1.2 mmHg). It is filed as functional, Artery.
Assay [3] deals with Rattus norvegicus. Nature of the assay: Hypotensive activity in normotensive Wistar rat assessed as diastolic blood pressure at 5 mg/kg, iv after 20 mins (Rvb=119 +/- 1.2 mmHg). The class given is functional, Artery.
Assay [4] has as its system Rattus norvegicus. The assay can be described thus: Hypotensive activity in normotensive Wistar rat assessed as diastolic blood pressure at 5 mg/kg, iv after 30 mins (Rvb=119 +/- 1.2 mmHg). It is filed as functional, Artery.
Assay [5] has as its system Rattus norvegicus. The assay can be described thus: Hypotensive activity in normotensive Wistar rat assessed as diastolic blood pressure at 5 mg/kg, iv after 60 mins (Rvb=119 +/- 1.2 mmHg). The class given is functional, Artery.
For assay [6], the system named is Rattus norvegicus. Nature of the assay: Hypotensive activity in normotensive Wistar rat assessed as diastolic blood pressure at 2.5 mg/kg, iv after 10 mins (Rvb=107.2 +/- 7.3 mmHg). It is filed as functional, Artery.
For assay [7], the system named is Rattus norvegicus. Nature of the assay: Hypotensive activity in normotensive Wistar rat assessed as diastolic blood pressure at 2.5 mg/kg, iv after 20 mins (Rvb=107.2 +/- 7.3 mmHg). It is filed as functional, Artery.
Assay [8] has as its system Rattus norvegicus. The assay can be described thus: Hypotensive activity in normotensive Wistar rat assessed as diastolic blood pressure at 2.5 mg/kg, iv after 60 mins (Rvb=107.2 +/- 7.3 mmHg). It is filed as functional, Artery.
The subject of assay [9] is Rattus norvegicus. The assay can be described thus: Hypotensive activity in normotensive Wistar rat assessed as systolic blood pressure at 5 mg/kg, iv after 10 mins (Rvb=140.5 +/- 1.1 mmHg). The class given is functional, Artery.
For assay [10], the system named is Rattus norvegicus. Nature of the assay: Hypotensive activity in normotensive Wistar rat assessed as diastolic blood pressure at 5 mg/kg, iv after 30 mins (Rvb=125.5 +/- 0.6 mmHg). It is filed as functional, Artery.
Assay [11] deals with Rattus norvegicus. Nature of the assay: Hypotensive activity in normotensive Wistar rat assessed as systolic blood pressure at 5 mg/kg, iv after 5 mins (Rvb=141.3 +/- 6.4 mmHg). It is filed as functional, Artery.
In assay [12] the test system is Rattus norvegicus. Nature of the assay: Hypotensive activity in normotensive Wistar rat assessed as systolic blood pressure at 5 mg/kg, iv after 10 mins (Rvb=141.3 +/- 6.4 mmHg). The class given is functional, Artery.
The subject of assay [13] is Rattus norvegicus. Nature of the assay: Hypotensive activity in normotensive Wistar rat assessed as systolic blood pressure at 5 mg/kg, iv after 20 mins (Rvb=141.3 +/- 6.4 mmHg). It is filed as functional, Artery.
Assay [14] has as its system Rattus norvegicus. The assay can be described thus: Hypotensive activity in normotensive Wistar rat assessed as systolic blood pressure at 5 mg/kg, iv after 60 mins (Rvb=141.3 +/- 6.4 mmHg). The class given is functional, Artery.
Assay [15] deals with Rattus norvegicus. Nature of the assay: Hypotensive activity in normotensive Wistar rat assessed as diastolic blood pressure at 5 mg/kg, iv after 10 mins (Rvb=126 +/- 4.6 mmHg). The class given is functional, Artery.
Assay [16] deals with Rattus norvegicus. Nature of the assay: Hypotensive activity in normotensive Wistar rat assessed as diastolic blood pressure at 5 mg/kg, iv after 60 mins (Rvb=126 +/- 4.6 mmHg). It is filed as functional, Artery.
The test system of assay [17] is Rattus norvegicus. The assay can be described thus: Hypotensive activity in normotensive Wistar rat assessed as systolic blood pressure at 5 mg/kg, iv after 20 mins (Rvb=139 +/- 0.6 mmHg). It is filed as functional, Artery.
Assay [18] relates to Rattus norvegicus. The assay can be described thus: Hypotensive activity in normotensive Wistar rat assessed as systolic blood pressure at 5 mg/kg, iv after 60 mins (Rvb=139 +/- 0.6 mmHg). It is filed as functional, Artery.
For assay [19], the target named is T1, Alpha-1D adrenergic receptor (Rattus norvegicus) (UniProt P23944).
T1 sequence (whole entry): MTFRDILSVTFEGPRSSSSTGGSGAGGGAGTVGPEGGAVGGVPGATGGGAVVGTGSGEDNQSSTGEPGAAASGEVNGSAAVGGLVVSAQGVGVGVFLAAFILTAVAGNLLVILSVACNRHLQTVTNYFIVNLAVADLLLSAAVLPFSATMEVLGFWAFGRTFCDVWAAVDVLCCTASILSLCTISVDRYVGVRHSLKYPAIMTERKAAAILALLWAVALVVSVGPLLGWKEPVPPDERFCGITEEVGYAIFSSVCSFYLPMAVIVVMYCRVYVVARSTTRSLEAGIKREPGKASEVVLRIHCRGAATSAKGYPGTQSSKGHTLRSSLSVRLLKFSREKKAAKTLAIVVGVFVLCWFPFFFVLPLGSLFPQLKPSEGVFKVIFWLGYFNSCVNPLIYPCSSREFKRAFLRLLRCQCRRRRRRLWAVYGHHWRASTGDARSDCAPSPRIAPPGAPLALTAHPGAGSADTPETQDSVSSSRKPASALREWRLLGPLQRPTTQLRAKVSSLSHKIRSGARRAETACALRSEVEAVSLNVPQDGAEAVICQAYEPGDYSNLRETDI
Nature of the assay: (§1) Antagonist activity at Alpha-1D adrenoceptor in Wistar rat thoracic aorta assessed as inhibition of noradrenaline-induced contraction after 30 mins. It is filed as functional, tissue-based. The method, boiled down:
(§2)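 Male Wistar rats (200–350 g) were anaesthetized with thiopental 75 mg/kg ip. Endothelium-denuded thoracic aorta rings (~4 mm) were held in Krebs–Henseleit at 37 °C, pH 7.4, gassed O2/CO2 19:1, at 2 g tension and equilibrated 3 h. Two cumulative noradrenaline curves were run 60 min apart, with 30 min antagonist incubation and continuous propranolol. EC50 came from non-linear regression, and Schild plots gave pA2. n = 5–8.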

For assay [20], the target named is T2, Alpha-1D adrenergic receptor (Rattus norvegicus, UniProt P23944).
T2 sequence (P23944 whole entry): T1 sequence (whole entry)
The description is as §1. It is filed as functional, tissue-based. The settings on record: read-out: pA2 (converted). The method, boiled down:
as §2

For assay [21], the species on record is Rattus norvegicus. The assay can be described thus: Selectivity for rat cerebral cortex alpha1 adrenergic receptor over rat cerebral cortex alpha2 adrenergic receptor. The class given is tissue-based. The method, boiled down:
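Rat cerebral cortex membranes were prepared in 50 mM Tris–HCl pH 7.6, homogenized and spun twice at 20 000 g. Competition was against [3H]prazosin 0.2 nM (α1) or [3H]clonidine 2 nM (α2), with 7–8 concentrations from 10^-11 to 10^-4 M. Nonspecific binding was defined with phentolamine for the prazosin assay. After filtration, binding was read by scintillation counting in duplicate. Ki was calculated by Cheng–Prusoff, and selectivity was compared from the α1 and α2 Ki values.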

Assay [22] can be described thus: Selectivity ratio of Kb for alpha1B adrenoceptor in guinea pig spleen to Kb for Alpha-1D adrenoceptor in Wistar rat thoracic aorta. It is filed as tissue-based. The method, boiled down:
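Isolated-tissue antagonism assays were run in guinea-pig spleen (α1B) and in endothelium-denuded ~4 mm thoracic aortic rings from male Wistar rats weighing 200–350 g (α1D). Aortic rings sat in Krebs–Henseleit at 37 °C, pH 7.4, gassed with O2/CO2 19:1, at 2 g tension. Two cumulative noradrenaline curves were run 60 min apart, with 30 min antagonist incubation and continuous propranolol. Schild pA2 was taken as pKB, n ≥ 5.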

For assay [23], the system named is Rattus norvegicus. The assay can be described thus: Hypotensive activity in normotensive Wistar rat assessed as systolic blood pressure at 5 mg/kg, iv after 60 mins (Rvb=142.5 +/- 3.6 mmHg). The class given is functional, Artery.
The test system of assay [24] is Rattus norvegicus. The assay can be described thus: Hypotensive activity in normotensive Wistar rat assessed as diastolic blood pressure at 5 mg/kg, iv after 5 mins (Rvb=127 +/- 8.1 mmHg). It is filed as functional, Artery.
Assay [25] concerns Rattus norvegicus. Nature of the assay: Hypotensive activity in normotensive Wistar rat assessed as diastolic blood pressure at 5 mg/kg, iv after 10 mins (Rvb=127 +/- 8.1 mmHg). The class given is functional, Artery.
The test system of assay [26] is Rattus norvegicus. Nature of the assay: Hypotensive activity in normotensive Wistar rat assessed as diastolic blood pressure at 5 mg/kg, iv after 20 mins (Rvb=127 +/- 8.1 mmHg). It is filed as functional, Artery.

As to `Cl.Cl.O=C1N(CC(O)CN2CCN(c3ccccc3C(F)(F)F)CC2)CCC1(c1ccccc1)c1ccccc1` (stereo unspecified), the Activity in the assay with Rattus norvegicus [1] was 119 mmHg; in the assay on Rattus norvegicus [2], 103 mmHg; with Rattus norvegicus [3], 104 mmHg; with Rattus norvegicus [4], 103 mmHg; in the assay with Rattus norvegicus [5] it was 100 mmHg.

As for `COc1ccc(N2CCN(CC(O)CN3CCC(c4ccccc4)(c4ccccc4)C3=O)CC2)cc1.Cl.Cl` (stereo unspecified), the Activity with Rattus norvegicus [6] is 96.4 mmHg; in the assay with Rattus norvegicus [7], 89.8 mmHg; in the assay on Rattus norvegicus [8], 88.2 mmHg.

Take `Cl.Cl.O=C1N(CC(O)CN2CCN(c3ccccc3)CC2)CCC1(c1ccccc1)c1ccccc1` (stereo unspecified): the Activity with Rattus norvegicus [9] was 134.5 mmHg; in the assay on Rattus norvegicus [10], 113.5 mmHg.

`Cc1ccccc1N1CCN(CC(O)CN2CCC(c3ccccc3)(c3ccccc3)C2=O)CC1.Cl.Cl` (stereo unspecified): the Activity with Rattus norvegicus [11] worked out at 132.3 mmHg; in the assay on Rattus norvegicus [12], 133.7 mmHg; with Rattus norvegicus [13] it was 136.3 mmHg; in the assay on Rattus norvegicus [14] it was 116 mmHg; with Rattus norvegicus [15] it was 118 mmHg; in the assay on Rattus norvegicus [16], 99 mmHg.

As to `COc1ccccc1N1CCN(CC(O)CN2CCC(c3ccccc3)(c3ccccc3)C2=O)CC1.Cl.Cl` (stereo unspecified), the Activity in the assay with Rattus norvegicus [17] stood at 118 mmHg; in the assay on Rattus norvegicus [18], 112 mmHg.

With `CCOc1ccccc1N1CCN(CC(O)CN2CCC(c3ccccc3)(c3ccccc3)C2=O)CC1.Cl.Cl` (stereo unspecified), the Activity entry in assay [19] was “Dose-dependent effect”; in the assay on Rattus norvegicus [23], 114 mmHg; in the assay on Rattus norvegicus [24] it was 117 mmHg; in the assay on Rattus norvegicus [25], 105 mmHg; in the assay on Rattus norvegicus [26], 98 mmHg. For the same compound, the Kb in [20] was 0.055 µM. For the same compound, the Selectivity ratio in the assay filed under Rattus norvegicus [21] was 10. The Ratio in assay [22] is 5.2.
